In brackets after ≈: the same amount, converted by molar mass. Activity calls are given as the source filed them. The calls are words filed in the database; no cut-off is given here.
Tests used:
Klebsiella pneumoniae [1] = assay: Antibacterial activity against Klebsiella pneumoniae D 11750/08 up to 500 uM incubated for 24 to 48 hrs under dark condition by microdilution broth assay; type: functional
How it was run: (§1)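 Broth microdilution per M07-A07, modified, in Mueller-Hinton broth adjusted to pH 7.4 (±0.2). Inoculum is prepared in sterile water to McFarland 0.5 (1.5 × 10⁸ CFU/mL). Plates are incubated in the dark at 35 °C in humid air. MIC is read after 24 and 48 h as at least 95% growth reduction versus control (IC₉₅).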

Enterococcus [2] = assay: Antibacterial activity against Enterococcus sp. J 14365/08 incubated for 24 hrs under dark condition by microdilution broth assay; conditions: J 14365/08, 24 h
Mycobacterium avium [3] = assay: Antimycobacterial activity against Mycobacterium avium 330/88 measured after 14 days by micromethod; type: functional; conditions: 330/88, 336 h
Pichia kudriavzevii = assay: Antifungal activity against Candida krusei E28 after 24 to 48 hrs hrs by microdilution broth assay; type: functional
How it was run: (§2)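 Broth microdilution per CLSI M27-A3 and M38-A2 in RPMI 1640 with glutamine, buffered to pH 7.0 with MOPS. Compounds are diluted in DMSO. Final inoculum is 5 × 10³ CFU/mL for yeasts and 0.5–5 × 10⁴ CFU/mL for moulds. Plates are incubated in the dark at 35 °C in humid air and read visually and/or at 540 nm after 24 and 48 h. MIC is ≥80% growth reduction (IC₈₀) for yeasts and ≥50% (IC₅₀) for filamentous fungi.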

Staphylococcus aureus [4] = assay: Antibacterial activity against Staphylococcus aureus CCM 4516/08 incubated for 24 hrs under dark condition by microdilution broth assay; type: functional; conditions: CCM 4516/08, 24 h; how it was run: as §1
Enterococcus [5] = assay: Antibacterial activity against Enterococcus sp. J 14365/08 incubated for 48 hrs under dark condition by microdilution broth assay; conditions: J 14365/08, 48 h
Staphylococcus aureus [6] = assay: Antibacterial activity against methicillin-resistant Staphylococcus aureus H 5996/08 incubated for 24 hrs under dark condition by microdilution broth assay; type: functional; conditions: H 5996/08, 24 h
How it was run: (§3)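 Microdilution broth method modified per M07-A07, in Mueller-Hinton broth adjusted to pH 7.4 (±0.2). Inoculum made in sterile water to 0.5 McFarland (1.5 × 10⁸ CFU/mL). Plates incubated in the dark at 35 °C in a humid atmosphere, with reads at 24 and 48 h. MIC taken as at least 95% growth reduction (IC₉₅) versus control.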

[7] = test system: Staphylococcus epidermidis; assay: Antibacterial activity against Staphylococcus epidermidis H 6966/08 incubated for 48 hrs under dark condition by microdilution broth assay; type: functional; conditions: H 6966/08, 48 h; how it was run: as §1
Trichosporon asahii [8] = assay: Antifungal activity against Trichosporon asahii 1188 after 24 hrs by microdilution broth assay; type: functional; conditions: Trichosporon asahii, 1188, 24 h; how it was run: as §2
Pseudomonas aeruginosa = assay: Antibacterial activity against Pseudomonas aeruginosa CCM 1961 up to 500 uM incubated for 24 to 48 hrs under dark condition by microdilution broth assay; type: functional; how it was run: as §1
Staphylococcus aureus [9] = assay: Antibacterial activity against methicillin-resistant Staphylococcus aureus H 5996/08 incubated for 48 hrs under dark condition by microdilution broth assay; type: functional; conditions: H 5996/08, 48 h; how it was run: as §3
Mycobacterium kansasii [10] = assay: Antimycobacterial activity against Mycobacterium kansasii isolate 6509/96 after 21 days by micromethod; type: functional; conditions: isolate 6509/96, 504 h
[11] = test system: Trichophyton mentagrophytes; assay: Antifungal activity against Trichophyton mentagrophytes 445 after 120 hrs by microdilution broth assay; type: functional; conditions: Trichophyton mentagrophytes, 445, 120 h
How it was run: (§4)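 Broth microdilution per CLSI M38-A2 in RPMI 1640 with glutamine, buffered to pH 7.0 with MOPS, with DMSO as diluent. Final inoculum is 0.5–5 × 10⁴ CFU/mL. Plates are incubated in the dark at 35 °C in humid air and read visually and/or at 540 nm after 72 and 120 h. MIC is at least 50% growth reduction versus control.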

Candida albicans [12] = assay: Antifungal activity against Candida albicans ATCC 44859 after 24 hrs by microdilution broth assay; type: functional; conditions: ATCC 44859, 24 h; how it was run: as §2
[13] = test system: Staphylococcus epidermidis; assay: Antibacterial activity against Staphylococcus epidermidis H 6966/08 incubated for 24 hrs under dark condition by microdilution broth assay; type: functional; conditions: H 6966/08, 24 h; how it was run: as §1
Candida albicans [14] = assay: Antifungal activity against Candida albicans ATCC 44859 after 48 hrs by microdilution broth assay; type: functional; conditions: ATCC 44859, 48 h; how it was run: as §2
Escherichia coli [15] = assay: Antibacterial activity against Escherichia coli CCM 4517 incubated for 48 hrs under dark condition by microdilution broth assay; type: functional; conditions: CCM 4517, 48 h; how it was run: as §1
Mycobacterium kansasii [16] = assay: Antimycobacterial activity against Mycobacterium kansasii isolate 235/80 after 21 days by micromethod; type: functional; conditions: isolate 235/80, 504 h
Candida tropicalis [17] = assay: Antifungal activity against Candida tropicalis 156 after 48 hrs by microdilution broth assay; type: functional; conditions: Candida tropicalis, 156, 48 h; how it was run: as §2
[18] = Solubility of the compound in Sula's semisynthetic medium up to 1 mM; type: physicochemical
Aspergillus fumigatus [19] = assay: Antifungal activity against Aspergillus fumigatus 231 after 24 hrs by microdilution broth assay; type: functional; conditions: Aspergillus fumigatus, 231, 24 h; how it was run: as §2
Trichosporon asahii [20] = assay: Antifungal activity against Trichosporon asahii 1188 after 48 hrs by microdilution broth assay; type: functional; conditions: Trichosporon asahii, 1188, 48 h; how it was run: as §2
Mycobacterium kansasii [21] = assay: Antimycobacterial activity against Mycobacterium kansasii isolate 6509/96 after 14 days by micromethod; type: functional; conditions: isolate 6509/96, 336 h
Mycobacterium avium [22] = assay: Antimycobacterial activity against Mycobacterium avium 330/88 measured after 21 days by micromethod; type: functional; conditions: 330/88, 504 h
Mycobacterium kansasii [23] = assay: Antimycobacterial activity against Mycobacterium kansasii isolate 6509/96 after 7 days by micromethod; type: functional; conditions: isolate 6509/96, 168 h
Escherichia coli [24] = assay: Antibacterial activity against Escherichia coli CCM 4517 incubated for 24 hrs under dark condition by microdilution broth assay; type: functional; conditions: CCM 4517, 24 h; how it was run: as §1
Mycobacterium kansasii [25] = assay: Antimycobacterial activity against Mycobacterium kansasii isolate 235/80 after 14 days by micromethod; type: functional; conditions: isolate 235/80, 336 h
Nakaseomyces glabratus [26] = assay: Antifungal activity against Candida glabrata 20/I after 48 hrs by microdilution broth assay; type: functional; how it was run: as §2
[27] = test system: Mycobacterium tuberculosis; assay: Antimycobacterial activity against Mycobacterium tuberculosis H37Rv 331/88 measured after 14 days by micromethod; type: functional; conditions: H37Rv 331/88, 336 h
Klebsiella pneumoniae [28] = assay: Antibacterial activity against ESBL positive Klebsiella pneumoniae J 14368/08 up to 500 uM incubated for 24 to 48 hrs under dark condition by microdilution broth assay; type: functional; how it was run: as §1
Mycobacterium kansasii [29] = assay: Antimycobacterial activity against Mycobacterium kansasii isolate 235/80 after 7 days by micromethod; type: functional; conditions: isolate 235/80, 168 h
[30] = test system: Mycobacterium tuberculosis; assay: Antimycobacterial activity against Mycobacterium tuberculosis H37Rv 331/88 measured after 21 days by micromethod; type: functional; conditions: H37Rv 331/88, 504 h
Lichtheimia corymbifera = assay: Antifungal activity against Absidia corymbifera 272 after 24 to 48 hrs hrs by microdilution broth assay; type: functional; how it was run: as §2
Candida tropicalis [31] = assay: Antifungal activity against Candida tropicalis 156 after 24 hrs by microdilution broth assay; type: functional; conditions: Candida tropicalis, 156, 24 h; how it was run: as §2
Nakaseomyces glabratus [32] = assay: Antifungal activity against Candida glabrata 20/I after 24 hrs by microdilution broth assay; type: functional; how it was run: as §2
Staphylococcus aureus [33] = assay: Antibacterial activity against Staphylococcus aureus CCM 4516/08 incubated for 48 hrs under dark condition by microdilution broth assay; type: functional; conditions: CCM 4516/08, 48 h; how it was run: as §1
[34] = test system: Trichophyton mentagrophytes; assay: Antifungal activity against Trichophyton mentagrophytes 445 after 72 hrs by microdilution broth assay; type: functional; conditions: Trichophyton mentagrophytes, 445, 72 h; how it was run: as §4
Aspergillus fumigatus [35] = assay: Antifungal activity against Aspergillus fumigatus 231 after 48 hrs by microdilution broth assay; type: functional; conditions: Aspergillus fumigatus, 231, 48 h; how it was run: as §2

Compound: CC(=O)Oc1ccccc1/C=C1\SC(=S)N(CC(=O)O)C1=O
- Activity (Klebsiella pneumoniae [1]): inactive
- MIC95 (Enterococcus [2]): 62.5 µM (≈ 21.1 µg/mL)
- MIC (Mycobacterium avium [3]): 62.5 µM (≈ 21.1 µg/mL)
- Activity (Pichia kudriavzevii): inactive
- MIC95 (Staphylococcus aureus [4]): 62.5 µM (≈ 21.1 µg/mL)
- MIC95 (Enterococcus [5]): 125 µM (≈ 42.2 µg/mL)
- MIC95 (Staphylococcus aureus [6]): 62.5 µM (≈ 21.1 µg/mL)
- MIC95 [7]: 31.2 µM (≈ 10.5 µg/mL)
- MIC80 (Trichosporon asahii [8]): > 500 µM
- Activity (Pseudomonas aeruginosa): inactive
- MIC95 (Staphylococcus aureus [9]): 62.5 µM (≈ 21.1 µg/mL)
- MIC (Mycobacterium kansasii [10]): 62.5 µM (≈ 21.1 µg/mL)
- MIC50 [11]: 500 µM (≈ 169 µg/mL)
- MIC80 (Candida albicans [12]): > 500 µM
- MIC95 [13]: 31.2 µM (≈ 10.5 µg/mL)
- MIC80 (Candida albicans [14]): > 500 µM
- MIC95 (Escherichia coli [15]): > 500 µM
- MIC (Mycobacterium kansasii [16]): 62.5 µM (≈ 21.1 µg/mL)
- MIC80 (Candida tropicalis [17]): > 500 µM
- solubility [18]: Soluble
- MIC50 (Aspergillus fumigatus [19]): > 500 µM
- MIC80 (Trichosporon asahii [20]): > 500 µM
- MIC (Mycobacterium kansasii [21]): 62.5 µM (≈ 21.1 µg/mL)
- MIC (Mycobacterium avium [22]): 62.5 µM (≈ 21.1 µg/mL)
- MIC (Mycobacterium kansasii [23]): 62.5 µM (≈ 21.1 µg/mL)
- MIC95 (Escherichia coli [24]): > 500 µM
- MIC (Mycobacterium kansasii [25]): 62.5 µM (≈ 21.1 µg/mL)
- MIC80 (Nakaseomyces glabratus [26]): > 500 µM
- MIC [27]: 32 µM (≈ 10.8 µg/mL)
- Activity (Klebsiella pneumoniae [28]): inactive
- MIC (Mycobacterium kansasii [29]): 62.5 µM (≈ 21.1 µg/mL)
- MIC [30]: 32 µM (≈ 10.8 µg/mL)
- Activity (Lichtheimia corymbifera): inactive
- MIC80 (Candida tropicalis [31]): > 500 µM
- MIC80 (Nakaseomyces glabratus [32]): > 500 µM
- MIC95 (Staphylococcus aureus [33]): 62.5 µM (≈ 21.1 µg/mL)
- MIC50 [34]: 250 µM (≈ 84.3 µg/mL)
- MIC50 (Aspergillus fumigatus [35]): > 500 µM

Compound: O=C(CN1C(=O)CSC1=S)Oc1ccc([N+](=O)[O-])cc1
- Activity (Klebsiella pneumoniae [1]): inactive
- MIC95 (Enterococcus [2]): 500 µM (≈ 156 µg/mL)
- MIC (Mycobacterium avium [3]): 1000 µM (≈ 312 µg/mL)
- Activity (Pichia kudriavzevii): inactive
- MIC95 (Staphylococcus aureus [4]): 250 µM (≈ 78.1 µg/mL)
- MIC95 (Enterococcus [5]): 500 µM (≈ 156 µg/mL)
- MIC95 (Staphylococcus aureus [6]): 500 µM (≈ 156 µg/mL)
- MIC95 [7]: 500 µM (≈ 156 µg/mL)
- MIC80 (Trichosporon asahii [8]): > 500 µM
- Activity (Pseudomonas aeruginosa): inactive
- MIC95 (Staphylococcus aureus [9]): 500 µM (≈ 156 µg/mL)
- MIC (Mycobacterium kansasii [10]): 500 µM (≈ 156 µg/mL)
- MIC50 [11]: 250 µM (≈ 78.1 µg/mL)
- MIC80 (Candida albicans [12]): > 500 µM
- MIC95 [13]: 500 µM (≈ 156 µg/mL)
- MIC80 (Candida albicans [14]): > 500 µM
- MIC95 (Escherichia coli [15]): > 500 µM
- MIC (Mycobacterium kansasii [16]): 1000 µM (≈ 312 µg/mL)
- MIC80 (Candida tropicalis [17]): > 500 µM
- solubility [18]: Soluble
- MIC50 (Aspergillus fumigatus [19]): 500 µM (≈ 156 µg/mL)
- MIC80 (Trichosporon asahii [20]): > 500 µM
- MIC (Mycobacterium kansasii [21]): 500 µM (≈ 156 µg/mL)
- MIC (Mycobacterium avium [22]): 1000 µM (≈ 312 µg/mL)
- MIC (Mycobacterium kansasii [23]): 500 µM (≈ 156 µg/mL)
- MIC95 (Escherichia coli [24]): > 500 µM
- MIC (Mycobacterium kansasii [25]): 500 µM (≈ 156 µg/mL)
- MIC80 (Nakaseomyces glabratus [26]): > 500 µM
- MIC [27]: 500 µM (≈ 156 µg/mL)
- Activity (Klebsiella pneumoniae [28]): inactive
- MIC (Mycobacterium kansasii [29]): 500 µM (≈ 156 µg/mL)
- MIC [30]: 500 µM (≈ 156 µg/mL)
- Activity (Lichtheimia corymbifera): inactive
- MIC80 (Candida tropicalis [31]): > 500 µM
- MIC80 (Nakaseomyces glabratus [32]): > 500 µM
- MIC95 (Staphylococcus aureus [33]): 500 µM (≈ 156 µg/mL)
- MIC50 [34]: 125 µM (≈ 39 µg/mL)
- MIC50 (Aspergillus fumigatus [35]): > 500 µM
